From publication PMC3215888 (Cancer Chemotherapy and Pharmacology, 2011)
Like-named read-outs stand apart in the source and are kept apart here.

How the values were obtained:
[1] = tested on: CHLA-10 Ewing sarcoma cell line; assay: DIMSCAN in vitro testing, 96 h; assay type: cell-based; details: for IC50: 96 h
In short: (§1)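 Neuroblastoma and Ewing sarcoma lines, STR-verified and maintained as in the originators' reports. Exposed for 96 h to test compound (DMSO stock diluted in medium) at 1 nM–10 μM. Viable cells quantified by fluorescein diacetate fluorescence with DIMSCAN digital image microscopy. Absolute IC50 = concentration giving 50% growth inhibition vs controls. Relative IC50 = concentration giving 50% of the maximum inhibitory effect.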

[2] = tested on: CHLA-140 neuroblastoma cell line; assay: DIMSCAN in vitro testing, 96 h; assay type: cell-based; details: for IC50: Neuroblastoma cell, 96 h
In short: as §1

[3] = tested on: SMS-SAN neuroblastoma cell line; assay: DIMSCAN in vitro testing, 96 h; assay type: cell-based; details: for IC50: Neuroblastoma cell, 96 h
In short: as §1

[4] = tested on: NB-1771 Neuroblastoma xenograft; assay type: in vivo, mice
In short: (§2)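 Female CB17 scid mice bearing subcutaneous tumors, 10 per group. Dosed by oral gavage twice daily, 5 days weekly for 6 weeks, at 20.8, 10.4, 5.2 or 2.6 mg/kg, in 10% 2-hydroxypropyl-β-cyclodextrin/1% sodium bicarbonate. Event = quadrupled tumor volume; EFS by Kaplan–Meier, exact log-rank test. Per-mouse scores PD/SD/PR (≥50% regression)/CR (<0.10 cm3)/MCR; group median reported. PR, CR and MCR count as objective responses.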

[5] = tested on: NB-1771 tumor xenograft; assay: Pharmacodynamics: mitotic index; assay type: in vivo, mice; details: single 20.8 mg/kg
In short: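 Single oral 20.8 mg/kg dose to mice bearing NB-1771 tumors. Tumors taken at 0, 2, 6, 8, 12 and 24 h (3 mice per time), formalin-fixed, paraffin-embedded. 5 μm sections immunofluorescently stained for MPM2 (1:100) and phospho-Ser10 histone H3 (1:25), 60 min at room temperature, DAPI counterstain. Five 40× images per slide; mitotic index = % cells positive for either marker; mean ± SD.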

[6] = tested on: Aurora kinase A; details: cited from earlier work
[7] = tested on: NB-1643 Neuroblastoma xenograft; assay type: in vivo, mice
In short: as §2

[8] = tested on: CHLA-25 Ewing sarcoma cell line; assay: DIMSCAN in vitro testing, 96 h; assay type: cell-based; details: for IC50: 96 h
In short: as §1

[9] = tested on: SMS-KAN neuroblastoma cell line; assay: DIMSCAN in vitro testing, 96 h; assay type: cell-based
[10] = tested on: SMS-KANR neuroblastoma cell line; assay: DIMSCAN in vitro testing, 96 h; assay type: cell-based; details: for IC50: Neuroblastoma cell, 96 h
[11] = tested on: ALL-8 ALL T-cell xenograft; assay: ALL xenograft; assay type: in vivo, mice
In short: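 Female NOD/scid mice inoculated intravenously with leukemia cells, 8 per group. Test compound suspended in 10% 2-hydroxypropyl-β-cyclodextrin/1% sodium bicarbonate in water. Given by oral gavage twice daily, 5 days weekly for 3 weeks, at 20.8, 10.4, 5.2 or 2.6 mg/kg. Blood %hCD45 of leukocytes tracked; event = hCD45 reaching 25%. EFS by Kaplan–Meier, exact log-rank vs controls. Median group response from individual scores.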

COc1cc(Nc2ncc3c(n2)-c2ccc(Cl)cc2C(c2c(F)cccc2OC)=NC3)ccc1C(=O)O [MLN8237]
IC50 ([1]; read-out: Absolute IC50): 60 nM | IC50 ([1]; read-out: Relative IC50): 56 nM | Ymin ([1]; CHLA-10, minimum T/C): 4.7% | Ymin ([2]; CHLA-140, minimum T/C): 29.4% | IC50 ([2]; read-out: Absolute IC50): 26 nM | IC50 ([2]; read-out: Relative IC50): 14 nM | IC50 ([3]; read-out: Absolute IC50): 20 nM | IC50 ([3]; read-out: Relative IC50): 18 nM | Ymin ([3]; SMS-SAN, minimum T/C): 5.9% | EFS T/C ([4]; 2.6 mg/kg): 1.9 | EFS activity ([4]; 2.6 mg/kg): Low | Estimate of median time to event ([4]; 2.6 mg/kg): 38.2 days | Median group response ([4]; 2.6 mg/kg): PD2 (if the TGD value >1.5, the mouse was considered PD2) | Response activity ([4]; 2.6 mg/kg): Int | Tumor volume T/C ([4]; 2.6 mg/kg): 0.38 | Median RTV/hCD45 at end of study ([4]; 2.6 mg/kg): >4 | EFS T/C ([4]; 5.2 mg/kg): >2.1 | EFS activity ([4]; 5.2 mg/kg): Int | Median group response ([4]; 5.2 mg/kg): PD2 (if the TGD value >1.5, the mouse was considered PD2) | Response activity ([4]; 5.2 mg/kg): Int | Tumor volume T/C ([4]; 5.2 mg/kg): 0.38 | Median RTV/hCD45 at end of study ([4]; 5.2 mg/kg): 2.2 | EFS T/C ([4]; 10.4 mg/kg): >2.1 | EFS activity ([4]; 10.4 mg/kg): High | Median group response ([4]; 10.4 mg/kg): MCR | Response activity ([4]; 10.4 mg/kg): High | Tumor volume T/C ([4]; 10.4 mg/kg): 0.08 | Median RTV/hCD45 at end of study ([4]; 10.4 mg/kg): 0.0 | EFS T/C ([4]; 20.8 mg/kg): >2.1 | EFS activity ([4]; 20.8 mg/kg): High | Median group response ([4]; 20.8 mg/kg): MCR | Response activity ([4]; 20.8 mg/kg): High | Tumor volume T/C ([4]; 20.8 mg/kg): 0.02 | Median RTV/hCD45 at end of study ([4]; 20.8 mg/kg): 0.0 | time of return of mitotic indices to baseline levels [5]: 24 h | time of peak of mitotic indices / pharmacodynamic activity ([5]; 20.8 mg/kg): 12 h | increase of mitotic indices (MPM2, pHistH3) within 6 h ([5]; 6 h): approximately twofold | increase of mitotic indices (MPM2, pHistH3) at peak ([5]; 12 h): three to fivefold | specificity for Aurora kinase A inhibition versus Aurora kinase B [6]: 200 fold | EFS T/C ([7]; 2.6 mg/kg): 1.2 | EFS activity ([7]; 2.6 mg/kg): Low | Estimate of median time to event ([7]; 2.6 mg/kg): 20.3 days | Median group response ([7]; 2.6 mg/kg): PD1 (if the TGD value ≤1.5, that mouse was considered PD1) | Response activity ([7]; 2.6 mg/kg): Low | Tumor volume T/C ([7]; 2.6 mg/kg): 1.01 | Median RTV/hCD45 at end of study ([7]; 2.6 mg/kg): >4 | EFS T/C ([7]; 5.2 mg/kg): >2.4 | EFS activity ([7]; 5.2 mg/kg): High | Response activity ([7]; 5.2 mg/kg): High | Tumor volume T/C ([7]; 5.2 mg/kg): 0.38 | Median RTV/hCD45 at end of study ([7]; 5.2 mg/kg): 0.4 | EFS T/C ([7]; 10.4 mg/kg): >2.4 | EFS activity ([7]; 10.4 mg/kg): High | Median group response ([7]; 10.4 mg/kg): MCR | Response activity ([7]; 10.4 mg/kg): High | Tumor volume T/C ([7]; 10.4 mg/kg): 0.30 | Median RTV/hCD45 at end of study ([7]; 10.4 mg/kg): 0.0 | EFS T/C ([7]; 20.8 mg/kg): >2.4 | EFS activity ([7]; 20.8 mg/kg): High | Median group response ([7]; 20.8 mg/kg): MCR | Response activity ([7]; 20.8 mg/kg): High | Tumor volume T/C ([7]; 20.8 mg/kg): 0.14 | Median RTV/hCD45 at end of study ([7]; 20.8 mg/kg): 0.0 | IC50 ([8]; read-out: Absolute IC50): 168 nM | IC50 ([8]; read-out: Relative IC50): 58 nM | Ymin ([8]; CHLA-25, minimum T/C): 30.1% | IC50 ([9]; read-out: Absolute IC50): 34 nM | IC50 ([9]; read-out: Relative IC50): 32 nM | IC50 ([10]; read-out: Absolute IC50): 26 nM | IC50 ([10]; read-out: Relative IC50): 23 nM | Ymin ([10]; SMS-KANR, minimum T/C): 11.4% | EFS T/C ([11]; 2.6 mg/kg): 1.8 | EFS activity ([11]; 2.6 mg/kg): Low | Estimate of median time to event ([11]; 2.6 mg/kg): 23.0 days | Median group response ([11]; 2.6 mg/kg): PD2 (if the TGD value >1.5, the mouse was considered PD2) | Response activity ([11]; 2.6 mg/kg): Int | Median RTV/hCD45 at end of study ([11]; 2.6 mg/kg): >25% | EFS T/C ([11]; 5.2 mg/kg): 2.5 | EFS activity ([11]; 5.2 mg/kg): Int | Estimate of median time to event ([11]; 5.2 mg/kg): 31.6 days | Response activity ([11]; 5.2 mg/kg): High | Median RTV/hCD45 at end of study ([11]; 5.2 mg/kg): >25% | EFS T/C ([11]; 10.4 mg/kg): >3.3 | EFS activity ([11]; 10.4 mg/kg): Int | Response activity ([11]; 10.4 mg/kg): High | Median RTV/hCD45 at end of study ([11]; 10.4 mg/kg): 6.2% | EFS T/C ([11]; 20.8 mg/kg): >3.3 | EFS activity ([11]; 20.8 mg/kg): High | Median group response ([11]; 20.8 mg/kg): MCR | Response activity ([11]; 20.8 mg/kg): High | Median RTV/hCD45 at end of study ([11]; 20.8 mg/kg): 0.2%
